Data as given in ChEMBL document CHEMBL3351820, “Development of novel membrane active lipidated peptidomimetics active against drug resistant clinical isolates” (Bioorg Med Chem, 2014).
≈ marks a conversion by molar mass, not a printed value. Calls of active or inactive are those of the source. The rule behind the calls is not given here. Where a SMILES comes first, the peptide text is derived from it. [ ]: non-standard residue; d: D form. The star is where a group is joined. Stearoyl = CCCCCCCCCCCCCCCCCC(=O)*; Palmitoyl = CCCCCCCCCCCCCCCC(=O)*; Lauroyl = CCCCCCCCCCCC(=O)*; Decanoyl = CCCCCCCCCC(=O)*; 3Abz = Nc1cccc(C(=O)O)c1; Orn = NCCC[CH](N)C(=O)O

Columns and labels:
Aspergillus fumigatus [1] = experiment: Antifungal activity against fluconazole-resistant Aspergillus fumigatus IGMC/LM1/0336 after 24 hrs by M27-A method; type: functional; conditions: IGMC/LM1/0336, 24 h
Summary of the method: (§1)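 Fungi at 2.5×10^3 cfu/mL in RPMI 1640 (L-glutamine, no glucose or NaHCO3, pH 7.0 with 0.165 M MOPS). Mixed 1:1 with serial 2-fold dilutions in water, incubated at 37 °C with shaking, 24 h for A. fumigatus and 48–72 h for C. albicans. Growth read by absorbance at 600 nm. MIC taken as the lowest concentration with no growth.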

Aspergillus niger = experiment: Antifungal activity against Aspergillus niger ATCC 64028 after 24 hrs by M27-A method; type: functional; conditions: ATCC 64028, 24 h
Summary of the method: (§2)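 Fungi at 2.5×10^3 cfu/mL in RPMI 1640 (L-glutamine, no glucose or NaHCO3, buffered pH 7.0 with 0.165 M MOPS), mixed 1:1 with serial 2-fold aqueous dilutions. Incubated at 37 °C with shaking, 24 h for Aspergillus, 48-72 h for Candida and Cryptococcus; A600 read. MIC taken as lowest concentration with no growth.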

Escherichia coli [2] = experiment: Antibacterial activity against Escherichia coli MTCC 0723 after 18 hrs by micro dilution broth assay; type: functional; conditions: MTCC 0723, 18 h
Summary of the method: (§3)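 Broth microdilution (modified CLSI): mid-log inoculum at 10^5 CFU/mL in Mueller-Hinton broth; serial 2-fold dilutions of sample in 0.001% acetic acid with 0.2% BSA added. Incubated overnight at 37 °C with agitation; A600 read at 18 h. Drug-free culture and uninoculated broth as controls; triplicate.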

Escherichia coli [3] = experiment: Antibacterial activity against imipenem-resistant Escherichia coli PGI/ DML02292 clinical isolate after 18 hrs by micro dilution broth assay; type: functional; conditions: PGI/ DML02292, 18 h
Pseudomonas aeruginosa = experiment: Antibacterial activity against Pseudomonas aeruginosa MTCC 2295 after 18 hrs by micro dilution broth assay; type: functional; conditions: MTCC 2295, 18 h; summary of the method: as §3
Staphylococcus aureus [4] = experiment: Antibacterial activity against Staphylococcus aureus MTCC 3160 after 18 hrs by micro dilution broth assay; type: functional; conditions: MTCC 3160, 18 h; summary of the method: as §3
Staphylococcus aureus [5] = experiment: Antibacterial activity against methicillin-resistant Staphylococcus aureus PGI/ DML03149 clinical isolate after 18 hrs by micro dilution broth assay; type: functional; conditions: PGI/ DML03149, 18 h
Bacillus subtilis = experiment: Antibacterial activity against Bacillus subtilis MTCC 2763 after 18 hrs by micro dilution broth assay; type: functional; conditions: MTCC 2763, 18 h; summary of the method: as §3
[6] = Hemolytic activity in human RBCs; type: ADME, cell-based, Erythrocyte; conditions: red blood cells (RBCs)
Summary of the method: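 Washed fresh human erythrocytes, 4% (v/v) in PBS (35 mM phosphate, 150 mM NaCl, pH 7.2), mixed 1:1 with 2-fold dilutions in PBS. Incubated 1 h at 37 °C without agitation, then centrifuged at 1000 g for 5 min. Supernatant hemoglobin read at 440 nm; % hemolysis = 100(A−A0)/(At−A0).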

Candida albicans [7] = experiment: Antifungal activity against Candida albicans ATCC 24433 after 48 to 72 hrs by M27-A method; type: functional; summary of the method: as §2
Candida albicans [8] = experiment: Antifungal activity against fluconazole-resistant Candida albicans PGI/ DML0109 clinical isolate after 48 to 72 hrs by M27-A method; type: functional; summary of the method: as §1
Cryptococcus neoformans = experiment: Antifungal activity against Cryptococcus neoformans ATCC 2344 after 48 to 72 hrs by M27-A method; type: functional; summary of the method: as §2
Aspergillus fumigatus [9] = experiment: Antifungal activity against Aspergillus fumigatus ATCC 42203 after 24 hrs by M27-A method; type: functional; conditions: ATCC 42203, 24 h; summary of the method: as §2
[10] = Therapeutic index, ratio of HC50 for human RBCs to MIC for Escherichia coli MTCC 0723; conditions: red blood cells (RBCs), read-out: TI
[11] = Therapeutic index, ratio of HC50 for human RBCs to MIC for Staphylococcus aureus MTCC 3160; conditions: red blood cells (RBCs), read-out: TI
[12] = Membrane permeabilization activity assessed as release of calcein from PE/PG liposomes at 4 ug/ml after 5 mins by spectrofluorimetry; type: ADME
Summary of the method: (§4)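 Calcein-loaded LUVs, PE/PG (bacterial mimic) or PC/PE/PI/ergosterol (fungal mimic), exposed to 1-20 μg/mL for 5 min before fluorescence reading. Triton X-100 in Tris-HCl/NaCl/EDTA buffer sets 100% leakage; % leakage = 100(F−F0)/(Ft−F0). Run in triplicate, two independent experiments, mean ± SD.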

[13] = Membrane permeabilization activity assessed as release of calcein from PC/PE/PI/ergosterol liposomes at 20 ug/ml after 5 mins by spectrofluorimetry; type: ADME; summary of the method: as §4
[14] = Membrane permeabilization activity assessed as release of calcein from PE/PG liposomes at 20 ug/ml after 5 mins by spectrofluorimetry; type: ADME; summary of the method: as §4
[15] = Membrane permeabilization activity assessed as release of calcein from PC/PE/PI/ergosterol liposomes at 4 ug/ml after 5 mins by spectrofluorimetry; type: ADME; summary of the method: as §4
Aspergillus fumigatus [16] = experiment: Membrane disruption effect in Aspergillus fumigatus ATCC 42203 assessed as surface blebs and aggregation at 4 times MIC by scanning electron microscopy; type: functional, organism-based

SMILES | MIC (Aspergillus fumigatus [1]) [µg/mL] | MIC (Aspergillus niger) [µg/mL] | MIC (Escherichia coli [2]) [µg/mL] | MIC (Escherichia coli [3]) [µg/mL] | MIC (Pseudomonas aeruginosa) [µg/mL] | MIC (Staphylococcus aureus [4]) [µg/mL] | MIC (Staphylococcus aureus [5]) [µg/mL] | MIC (Bacillus subtilis) [µg/mL] | HC50 [6] [µg/mL] | MIC (Candida albicans [7]) [µg/mL] | MIC (Candida albicans [8]) [µg/mL] | MIC (Cryptococcus neoformans) [µg/mL] | MIC (Aspergillus fumigatus [9]) [µg/mL] | selectivity ratio [10] | selectivity ratio [11] | Activity [12] [%] | Activity [13] [%] | Activity [14] [%] | Activity [15] [%] | Activity (Aspergillus fumigatus [16])
CCCCCCCCCC(=O)Nc1cccc(C(=O)NC(CCCN)C(=O)NC(CCCN)C(=O)NC(CCCN)C(N)=O)c1 (stereo unspecified) | 30 (≈ 47.4 µM) | 50 (≈ 79 µM) | 62.5 (≈ 98.8 µM) | 70 (≈ 111 µM) | 50 (≈ 79 µM) | 31.2 (≈ 49.3 µM) | 50 (≈ 79 µM) | 125 (≈ 198 µM) | > 1000 | 62.5 (≈ 98.8 µM) | 75 (≈ 119 µM) | 75 (≈ 119 µM) | 31.5 (≈ 49.8 µM) |  |  |  |  |  |  | 
CCCCCCCCCCCC(=O)Nc1cccc(C(=O)NC(CCCN)C(=O)NC(CCCN)C(=O)NC(CCCN)C(N)=O)c1 (stereo unspecified) | 12.5 (≈ 18.9 µM) | 15 (≈ 22.7 µM) | 12.5 (≈ 18.9 µM) | 10.5 (≈ 15.9 µM) | 4.5 (≈ 6.81 µM) | 6.25 (≈ 9.46 µM) | 12 (≈ 18.2 µM) | 100 (≈ 151 µM) | 900 | 15.5 (≈ 23.5 µM) | 15 (≈ 22.7 µM) | 12.5 (≈ 18.9 µM) | 10 (≈ 15.1 µM) | 72 | 144 |  |  |  |  | 
CCCCCCCCCCCCCC(=O)Nc1cccc(C(=O)NC(CCCN)C(=O)NC(CCCN)C(=O)NC(CCCN)C(N)=O)c1 (stereo unspecified) | 6.25 (≈ 9.07 µM) | 5 (≈ 7.26 µM) | 2.25 (≈ 3.27 µM) | 4 (≈ 5.81 µM) | 2.5 (≈ 3.63 µM) | 3.1 (≈ 4.5 µM) | 4.5 (≈ 6.53 µM) | 15.5 (≈ 22.5 µM) | 750 | 5.5 (≈ 7.98 µM) | 6.25 (≈ 9.07 µM) | 10 (≈ 14.5 µM) | 4.5 (≈ 6.53 µM) | 333 | 242 |  |  |  |  | 
CCCCCCCCCCCCCCCC(=O)Nc1cccc(C(=O)NC(CCCN)C(=O)NC(CCCN)C(=O)NC(CCCN)C(N)=O)c1 (stereo unspecified) | 5 (≈ 6.97 µM) | 4.25 (≈ 5.93 µM) | 3.5 (≈ 4.88 µM) | 4.5 (≈ 6.28 µM) | 5.5 (≈ 7.67 µM) | 5 (≈ 6.97 µM) | 5 (≈ 6.97 µM) | 20 (≈ 27.9 µM) | 450 | 3 (≈ 4.18 µM) | 3.5 (≈ 4.88 µM) | 3.5 (≈ 4.88 µM) | 3.5 (≈ 4.88 µM) | 129 | 90 |  |  |  |  | 
CCCCCCCCCCCCCCCCCC(=O)Nc1cccc(C(=O)NC(CCCN)C(=O)NC(CCCN)C(=O)NC(CCCN)C(N)=O)c1 (stereo unspecified) | 2.5 (≈ 3.36 µM) | 3.5 (≈ 4.7 µM) | 6.25 (≈ 8.39 µM) | 7.5 (≈ 10.1 µM) | 10 (≈ 13.4 µM) | 12.5 (≈ 16.8 µM) | 10.5 (≈ 14.1 µM) | 25 (≈ 33.6 µM) | 250 | 2.25 (≈ 3.02 µM) | 2 (≈ 2.68 µM) | 6.5 (≈ 8.72 µM) | 2 (≈ 2.68 µM) | 40 | 20 |  |  |  |  | 
CCCCCCCCCC(=O)Nc1cccc(C(=O)NC(CCCN)C(=O)NC(CCCN)C(=O)NC(CCCN)C(=O)NC(CCCN)C(N)=O)c1 (stereo unspecified) ({Decanoyl-3Abz}-[Orn][Orn][Orn][Orn]-NH2; configuration not given here) | 25 (≈ 33.5 µM) | 31.5 (≈ 42.2 µM) | 17.5 (≈ 23.4 µM) | 25 (≈ 33.5 µM) | 25 (≈ 33.5 µM) | 20 (≈ 26.8 µM) | 35 (≈ 46.9 µM) | 100 (≈ 134 µM) | 1000 | 50 (≈ 66.9 µM) | 50 (≈ 66.9 µM) | 50 (≈ 66.9 µM) | 25 (≈ 33.5 µM) | 57.1 | 50 | 11 | 45 | 67 | 17 | 
CCCCCCCCCCCC(=O)Nc1cccc(C(=O)NC(CCCN)C(=O)NC(CCCN)C(=O)NC(CCCN)C(=O)NC(CCCN)C(N)=O)c1 (stereo unspecified) ({Lauroyl-3Abz}-[Orn][Orn][Orn][Orn]-NH2; configuration not given here) | 5.5 (≈ 7.1 µM) | 6.25 (≈ 8.06 µM) | 1.5 (≈ 1.94 µM) | 5.5 (≈ 7.1 µM) | 1.5 (≈ 1.94 µM) | 2.5 (≈ 3.23 µM) | 3.25 (≈ 4.19 µM) | 15.5 (≈ 20 µM) | 750 | 5.5 (≈ 7.1 µM) | 7.5 (≈ 9.68 µM) | 10.5 (≈ 13.5 µM) | 5 (≈ 6.45 µM) | 500 | 300 |  |  |  |  | 
CCCCCCCCCCCCCCCC(=O)Nc1cccc(C(=O)NC(CCCN)C(=O)NC(CCCN)C(=O)NC(CCCN)C(=O)NC(CCCN)C(N)=O)c1 (stereo unspecified) ({Palmitoyl-3Abz}-[Orn][Orn][Orn][Orn]-NH2; configuration not given here) | 3.5 (≈ 4.21 µM) | 3.1 (≈ 3.73 µM) | 2 (≈ 2.41 µM) | 3.5 (≈ 4.21 µM) | 3.1 (≈ 3.73 µM) | 3 (≈ 3.61 µM) | 5 (≈ 6.02 µM) | 20 (≈ 24.1 µM) | 350 | 2 (≈ 2.41 µM) | 3.5 (≈ 4.21 µM) | 5 (≈ 6.02 µM) | 1.5 (≈ 1.8 µM) | 175 | 117 |  |  |  |  | 
CCCCCCCCCCCCCCCCCC(=O)Nc1cccc(C(=O)NC(CCCN)C(=O)NC(CCCN)C(=O)NC(CCCN)C(=O)NC(CCCN)C(N)=O)c1 (stereo unspecified) ({Stearoyl-3Abz}-[Orn][Orn][Orn][Orn]-NH2; configuration not given here) | 2 (≈ 2.33 µM) | 1.5 (≈ 1.75 µM) | 3.5 (≈ 4.07 µM) | 5 (≈ 5.82 µM) | 6.25 (≈ 7.27 µM) | 10 (≈ 11.6 µM) | 10.5 (≈ 12.2 µM) | 12.5 (≈ 14.5 µM) | 200 | 1.5 (≈ 1.75 µM) | 2 (≈ 2.33 µM) | 5.5 (≈ 6.4 µM) | 1.5 (≈ 1.75 µM) | 57.1 | 20 | 44 | 89 | 84 | 57 | Active
C[C@@H]1[C@H](O)[C@@H](C)/C=C/C=C/C=C/C=C/C=C/C=C/C=C/[C@H](O[C@@H]2O[C@H](C)[C@@H](O)[C@H](N)[C@@H]2O)C[C@@H]2O[C@](O)(C[C@@H](O)C[C@@H](O)[C@H](O)CC[C@@H](O)C[C@@H](O)CC(=O)O[C@H]1C)C[C@H](O)[C@H]2C(=O)O [AMPHOTERICIN B] | 0.9 (≈ 0.974 µM) | 0.5 (≈ 0.541 µM) |  |  |  |  |  |  |  | 0.5 (≈ 0.541 µM) | 0.7 (≈ 0.758 µM) | 0.3 (≈ 0.325 µM) | 0.3 (≈ 0.325 µM) |  |  |  |  |  |  | 
O=C(O)c1cn(C2CC2)c2cc(N3CCNCC3)c(F)cc2c1=O [CIPROFLOXACIN] |  |  |  |  | 0.3 (≈ 0.905 µM) | 0.2 (≈ 0.604 µM) |  | 0.5 (≈ 1.51 µM) |  |  |  |  |  |  |  |  |  |  |  | 
